Measurements as given in article PMC3437501 (European Journal of Pain (London, England), 2011).
Entries after “also recorded” stand apart in the source; their conditions may differ. Marks after values point to notes of the source that are not given here.

Legend:
prostaglandin E2 (PGE2) = test: Prostaglandin E2 in tissue exudate, plasma and CSF; format: in vivo, human
Summary of the method: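 Hip-arthroplasty patients dosed orally with 120 mg test compound or placebo on surgery day and next day. Drain exudate collected over 60 min before 4, 8, 12, 24, 26, 32, 48 h, centrifuged, supernatant frozen −30 °C. PGE2 in exudate and plasma by ELISA (LOQ 15 pg/mL). CSF PGE2 by solid-phase extraction LC-MS/MS with prostaglandin D2-d4 (LOQ 25–200 pg/mL). Partial AUCs by trapezoidal rule.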

[1] = Post-operative consumption of intrathecal bupivacaine and piritramide; format: in vivo, human
Summary of the method: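 After spinal bupivacaine 0.5% via lumbar intrathecal catheter, 0.01% bupivacaine infused intrathecally at 4–6 mL/h plus patient-controlled boluses up to 1 mL every 10 min, 4-h lockout 40 mL. Breakthrough pain: piritramide i.v. up to 5 mg (s.c. up to 15 mg). Total consumption, requests, delivered boluses and request times recorded. Patient lacking catheter excluded.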

[2] = Pharmacokinetics of etoricoxib in plasma, CSF and tissue exudate; format: in vivo, human; settings: for Cmax / Tmax / Kp: human, 120 mg; for Kp: CSF/plasma
Summary of the method: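 Six hip-arthroplasty patients given oral 120 mg at 6:30 a.m. on surgery day and 24 h later. Blood and intrathecal-catheter CSF sampled predose and 1.5–48 h, first 1 mL CSF discarded; drain exudate collected hourly windows. LC-MS/MS with phenazone internal standard, LOQ 0.2 ng/mL, validated 0.2–200 ng/mL. AUC0–24 h by linear trapezoidal method; CSF/plasma ratio from AUCs, maximal ratio from individual concentrations.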

interleukin 6 (IL6) = test: Interleukin 6 in plasma, CSF and tissue exudate; format: in vivo, human
Summary of the method: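 Osteoarthritis patients (59–77 y) undergoing hip arthroplasty under spinal bupivacaine, given oral test compound 120 mg or placebo at 6:30 a.m. on surgery day and next day. Plasma and CSF sampled predose and 1.5–48 h; drain exudate collected over 60 min before 4–48 h, centrifuged, frozen −30 °C. IL6 by ELISA (LOQ 7.8 pg/mL); partial AUCs by linear trapezoidal rule.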

[3] = cited from earlier work
[4] = Safety: adverse events and blood loss during surgery; format: in vivo, human
[5] = Patient ratings of post-operative pain, satisfaction and sleep disturbance; format: in vivo, human; settings: first 24 h; interaction p = 0.036
Summary of the method: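 Patients dosed orally with 120 mg test compound or placebo on surgery day and next day, double-blind. Global pain and operated-hip pain at rest and passive movement rated on 11-point scale (0 = no pain, 10 = worst) at 4, 8, 12, 24, 26, 32, 48 h. Satisfaction with analgesia on numeric rating scale; sleep disturbance (0–10) at 24, 48, 72 h.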

[6] = same dose; ref Fletcher et al., [1995]; cited from earlier work
[7] = tissue exudate, 12–24 h, mean, n = 6
[8] = tissue exudate, 24–36 h, mean, n = 6
[9] = tissue exudate, 36–47 h, mean, n = 6

## Cc1ccc(-c2ncc(Cl)cc2-c2ccc(S(C)(=O)=O)cc2)cn1 [Etoricoxib, etoricoxib]
Prostaglandin E2 (PGE2); plasma and CSF, both groups, differences not significant
  Concentrations of PGE2 in plasma and CSF: near or below the LOQ
Prostaglandin E2 (PGE2); preoperative administration
  PGE2 production in the surgical wound: complete blockade
Prostaglandin E2 (PGE2); tissue exudate (hip drain), 4–12 h, mean, n = 6
  PGE2 tissue exudate AUC (4–12 h): 40 ng·h/mL
Prostaglandin E2 (PGE2); [7]
  PGE2 tissue exudate AUC (12–24 h): 48 ng·h/mL
Prostaglandin E2 (PGE2); [8]
  PGE2 tissue exudate AUC (24–36 h): 29 ng·h/mL
Prostaglandin E2 (PGE2); [9]
  PGE2 tissue exudate AUC (36–47 h): 16 ng·h/mL
Prostaglandin E2 (PGE2); wound fluid, versus fast increase in placebo group, treatment p = 0.014
  PGE2 concentration in wound fluid: remained low throughout
[1]; 2 to 48 h, main effect treatment p = 0.003
  Demand for piritramide versus placebo: significantly higher in the placebo group
[1]; only during the first 12 h post-operatively, main effect treatment p = 0.052
  On request local anaesthetic administration versus placebo: higher in the placebo group
[2]; CSF, po
  Cmax: 160 ng/mL
  Tmax: 1.5 h
[2]; oral, CSF/plasma ratio AUC 0–24 h, individual ratios, mean (range)
  Kp: 0.041
[2]; oral, Maximal CSF/plasma conc. ratio, individual maximal concentration ratio, mean (SD)
  Kp: 0.122
[2]; oral
  Tmax: < 2 h
[2]; plasma, po
  Cmax: 1880 ng/mL
  Tmax: 1.5 h
[2]; individual ratios, mean (range), subgroup n = 5
  CSF/plasma ratio AUC 0–48 h: 4.7 (2.8–8.1) ^b %
[2]; median (range)
  tmax for CSF/plasma conc. ratio: 1.75 (1.5–32) h
Interleukin 6 (IL6); CSF, 1.5–12 h, mean, n = 6
  IL6 cerebrospinal fluid (w/o R111) AUC (1.5–12 h): 340 pg·h/mL
Interleukin 6 (IL6); CSF, 12–24 h, mean, n = 6
  IL6 cerebrospinal fluid (w/o R111) AUC (12–24 h): 660 pg·h/mL
Interleukin 6 (IL6); CSF, 24–36 h, mean, n = 5
  IL6 cerebrospinal fluid (w/o R111) AUC (24–36 h): 575 pg·h/mL
Interleukin 6 (IL6); CSF, 36–48 h, mean, n = 5
  IL6 cerebrospinal fluid (w/o R111) AUC (36–48 h): 436 pg·h/mL
Interleukin 6 (IL6); plasma, 1.5–12 h, mean, n = 6
  IL6 plasma AUC (1.5–12 h): 435 pg·h/mL
Interleukin 6 (IL6); plasma, 12–24 h, mean, n = 6
  IL6 plasma AUC (12–24 h): 596 pg·h/mL
Interleukin 6 (IL6); plasma, 24–36 h, mean, n = 6
  IL6 plasma AUC (24–36 h): 598 pg·h/mL
Interleukin 6 (IL6); plasma, 36–48 h, mean, n = 6
  IL6 plasma AUC (36–48 h): 409 pg·h/mL
Interleukin 6 (IL6); plasma, time after surgery
  Time until plasma IL6 returned to preoperative levels: ≤ 20 h
Interleukin 6 (IL6); tissue exudate, 4–12 h, mean, n = 6
  IL6 tissue exudate AUC (4–12 h): 479 ng·h/mL
Interleukin 6 (IL6); [7]
  IL6 tissue exudate AUC (12–24 h): 1606 ng·h/mL
Interleukin 6 (IL6); [8]
  IL6 tissue exudate AUC (24–36 h): 1200 ng·h/mL
Interleukin 6 (IL6); [9]
  IL6 tissue exudate AUC (36–47 h): 861 ng·h/mL
[3]; ref Agrawal et al., [2003]
  Absorption, bioavailability and elimination: fast absorption, high bioavailability and slow elimination
[4]; 120 mg 2 h before surgery, mean (SD), n = 6
  Intra-OP BL (blood loss during surgery): 383 (98) mL
[4]; either treatment group
  Unwanted drug effects: not seen
[5]
  Post-operative analgesic satisfaction versus placebo: significantly higher

## O=C(c1ccccc1)c1ccc2n1CCC2C(=O)O (stereo not shown) [ketorolac]
[6]
  Pain relief with preoperative versus post-operative administration: significantly superior with preoperative administration

## Cc1ccc(-c2cc(C(F)(F)F)nn2-c2ccc(S(N)(=O)=O)cc2)cc1 [celecoxib]
[3]; oral, ref Brune et al., [2010]
  Absorption / bioavailability: absorbed slowly and to show variable (low) bioavailability; also recorded: slow and incomplete absorption
